Key:
[1] = biological target: T1, 5-HT7R (Homo sapiens, UniProt P34969); type: cell-based
Outline: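 HEK-293 cells stably expressing h5-HT7R, grown in DMEM with 10% dialyzed FCS and penicillin/streptomycin. Cells were preincubated with a 5-HT7R antagonist (10 µM, 10 min) or the PKA inhibitor H89 before 10 µM ligand. Lysates were read by AlphaScreen SureFire p-ERK1/2 and p-c-SRC kits, or by Western blot with densitometry. Three independent experiments; mean ± SEM.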

[2] = biological target: T1, 5-HT7R; type: cell-based; conditions: 10 µM ligand, 2 to 60 min, Western blot
Outline: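 HEK-293 cells stably expressing h5-HT7R were exposed to 10 µM ligand for 2 to 60 min, or to rising concentrations for 7 min. Lysates were run on 10% SDS-PAGE, transferred to PVDF and blocked in 5% milk in TBS-T (pH 7.4), then probed for phospho-ERK1/2. Bands were quantified by densitometry; three independent experiments, mean ± SEM.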

[3] = system: formalin-induced hindpaw licking; test: Formalin test; type: in vivo; conditions: rats, Serodolin 10 mg/kg s.c., morphine 4 mg/kg s.c.
[4] = biological target: T1, 5-HT7R; test: cAMP accumulation; type: cell-based; conditions: ligand alone
[5] = Pharmacokinetic study in plasma and brain; type: in vivo; conditions: 5 mg/kg s.c., C57BL/6 mice
[6] = system: thermal nociception; test: Tail immersion test; type: in vivo; conditions: 5 mg/kg s.c.
Outline: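 Male mice (8–14 wk; C57BL/6 or 5-HT7R−/− on C57BL/6 background) received test compound 5 mg/kg by tail s.c. injection. Vehicle was 20% DMSO and 5% Tween 80 in PBS. Some groups were also given 5-HT7R antagonist 5 mg/kg i.p. Tail immersion latency in 50 ± 2 °C water was measured 10 min (T0) and 40 min (T30) post-injection.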

[7] = pretreatment, Serodolin 10 µM 7 min, AlphaScreen

T1 sequence (P34969 1-432): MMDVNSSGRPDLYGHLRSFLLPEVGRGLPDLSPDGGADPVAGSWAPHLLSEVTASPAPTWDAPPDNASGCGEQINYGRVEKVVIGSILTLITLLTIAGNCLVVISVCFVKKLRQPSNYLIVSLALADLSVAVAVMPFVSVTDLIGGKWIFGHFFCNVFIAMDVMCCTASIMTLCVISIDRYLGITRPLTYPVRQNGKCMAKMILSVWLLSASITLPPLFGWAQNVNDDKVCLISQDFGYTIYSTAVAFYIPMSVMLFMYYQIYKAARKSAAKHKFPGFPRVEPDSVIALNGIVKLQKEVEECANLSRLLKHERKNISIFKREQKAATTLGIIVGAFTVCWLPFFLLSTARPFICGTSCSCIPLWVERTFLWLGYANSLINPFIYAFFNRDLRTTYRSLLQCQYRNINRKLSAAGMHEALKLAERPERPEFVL

In the case of CC(C)(C)n1nc(-c2ccc(Cl)cc2)c2c(N)ncnc21 [PP2], the “block of Serodolin-induced ERK phosphorylation” value [1, 7] is reported as 99% and the “block of Serodolin-induced c-SRC phosphorylation” value [1, 7] is reported as 100%.
With O=C1Nc2cccc3c2C1(CCCCN1CC=C(c2ccccc2)CC1)CCC3 (stereo not shown) [DR4004] the “induction of ERK phosphorylation” value [2] was “none of them were able to induce ERK activation”.
With Nc1ncnc2c1cnn2-c1ccccc1 [PP3] the “effect on Serodolin-induced ERK and c-SRC phosphorylation” value ([1]; pretreatment, AlphaScreen) was “inactive”.
For CN1CC[C@]23c4c5ccc(O)c4O[C@H]2[C@@H](O)C=C[C@H]3[C@H]1C5 [morphine], the “inhibitory effect on licking, early phase (vs vehicle-treated group)” value ([3]; 0 to 5 min, not significant) was −57% and the “inhibition of licking, late phase (vs vehicle-treated group)” value ([3]; 17 to 27 min) was −64%.
With Cc1nn(C)c(C)c1-c1cccc(CCN(C)C)c1 [E55888] the “effect on cAMP when tested alone” value [4] was “induced a concentration-dependent accumulation of cAMP”, the “induction of ERK phosphorylation” value [2] was “induce ERK phosphorylation” and the “phosphorylation of c-SRC kinase at Tyr416” value ([1]; 10 µM, 7 min, Western blot) was “could not be observed after 5-CT or E55888 stimulation”. For the same compound, the “time after which compound is eliminated / undetectable in plasma and brain” value [5] was 120 min, the “maximum of detection in brain” value ([5]; brain) was 1.4 ± 0.2 µg/mL and the “maximum of detection in plasma” value ([5]; plasma) was 6.1 ± 0.5 µg/mL. For the same compound, the “antinociceptive effect in 5-HT7R KO mice” value [6] was “did not exert any antinociceptive effect”.
